Assays:
Dipeptidyl peptidase 4 = Dipeptidyl peptidase 4 (Homo sapiens, UniProt P27487); assay: Inhibition of DPP4 (unknown origin) using Ala-Pro-paranitroanilide as chromogenic substrate preincubated for 15 mins followed by substrate addition and measured after 15 mins
Dipeptidyl peptidase 9 = Dipeptidyl peptidase 9 (Homo sapiens, UniProt Q86TI2); assay: Inhibition of DPP9 (unknown origin) using Ala-Pro-paranitroanilide as chromogenic substrate preincubated for 15 mins followed by substrate addition and measured after 15 mins
Dipeptidyl peptidase 8 = Dipeptidyl peptidase 8 (Homo sapiens, UniProt Q6V1X1); assay: Inhibition of DPP8 (unknown origin) using Ala-Pro-paranitroanilide as chromogenic substrate preincubated for 15 mins followed by substrate addition and measured after 15 mins
Prolyl endopeptidase = target: T1, Prolyl endopeptidase (Homo sapiens, UniProt P48147); assay: Inhibition of PREP (unknown origin) using N-succinyl-Gly-Pro-AMC as substrate preincubated for 15 mins followed by substrate addition and measured after 15 mins
T1 sequence (P48147 whole entry): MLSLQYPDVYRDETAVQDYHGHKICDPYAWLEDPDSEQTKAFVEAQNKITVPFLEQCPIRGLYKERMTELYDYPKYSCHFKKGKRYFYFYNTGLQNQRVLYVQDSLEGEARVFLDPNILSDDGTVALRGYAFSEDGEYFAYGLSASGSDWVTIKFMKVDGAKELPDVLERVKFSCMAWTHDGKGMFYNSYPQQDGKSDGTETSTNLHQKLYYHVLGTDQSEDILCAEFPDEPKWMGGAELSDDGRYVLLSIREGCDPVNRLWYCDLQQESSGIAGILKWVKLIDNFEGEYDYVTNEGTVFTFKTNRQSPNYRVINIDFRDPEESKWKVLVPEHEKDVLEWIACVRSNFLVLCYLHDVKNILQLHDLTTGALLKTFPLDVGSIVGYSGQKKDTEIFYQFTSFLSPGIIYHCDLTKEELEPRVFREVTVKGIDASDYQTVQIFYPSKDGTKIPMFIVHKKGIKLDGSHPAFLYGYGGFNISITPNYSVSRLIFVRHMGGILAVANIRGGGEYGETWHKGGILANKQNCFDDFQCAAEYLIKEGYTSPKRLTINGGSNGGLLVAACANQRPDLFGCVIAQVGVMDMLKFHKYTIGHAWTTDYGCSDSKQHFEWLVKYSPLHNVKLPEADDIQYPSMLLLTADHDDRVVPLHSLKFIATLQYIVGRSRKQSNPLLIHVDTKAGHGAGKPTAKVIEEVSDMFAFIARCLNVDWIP

Prolyl endopeptidase FAP = target: T2, Prolyl endopeptidase FAP (Homo sapiens, UniProt Q12884); assay: Inhibition of FAP (unknown origin) using Z-Gly-Pro-7-amino-4-methylcoumarine as fluorogenic substrate preincubated for 15 mins followed by substrate addition and measured after 15 mins
T2 sequence (Q12884 whole entry): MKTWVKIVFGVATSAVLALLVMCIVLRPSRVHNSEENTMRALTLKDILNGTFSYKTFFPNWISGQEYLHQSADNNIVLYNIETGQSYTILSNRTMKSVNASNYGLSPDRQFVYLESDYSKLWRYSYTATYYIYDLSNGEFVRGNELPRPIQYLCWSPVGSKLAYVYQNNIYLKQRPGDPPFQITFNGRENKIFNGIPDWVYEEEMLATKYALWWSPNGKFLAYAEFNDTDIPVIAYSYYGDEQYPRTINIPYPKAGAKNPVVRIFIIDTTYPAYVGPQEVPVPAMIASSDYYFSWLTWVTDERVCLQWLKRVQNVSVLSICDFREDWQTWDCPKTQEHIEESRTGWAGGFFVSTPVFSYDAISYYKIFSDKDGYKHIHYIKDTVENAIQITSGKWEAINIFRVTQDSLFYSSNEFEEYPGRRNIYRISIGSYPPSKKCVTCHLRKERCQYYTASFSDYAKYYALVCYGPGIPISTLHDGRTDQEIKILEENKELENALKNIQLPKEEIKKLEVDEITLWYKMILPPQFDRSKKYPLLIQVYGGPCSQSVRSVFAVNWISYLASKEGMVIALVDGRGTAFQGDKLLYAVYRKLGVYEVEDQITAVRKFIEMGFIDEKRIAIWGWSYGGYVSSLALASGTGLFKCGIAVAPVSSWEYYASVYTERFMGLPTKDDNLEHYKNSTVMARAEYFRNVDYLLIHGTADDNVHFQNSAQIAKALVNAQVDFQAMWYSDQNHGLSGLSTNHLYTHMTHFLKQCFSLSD

Dipeptidyl peptidase 2 = Dipeptidyl peptidase 2 (Homo sapiens, UniProt Q9UHL4); assay: Inhibition of DPP2 (unknown origin) using Lys-Ala-pNA as substrate preincubated for 15 mins followed by substrate addition and measured after 15 mins
[1] = Stability in PBS assessed as drug degradation at 185 kBq measured upto 60 mins by radio-HPLC analysis; assay type: physicochemical; details: buffer, 1 h
Method in brief: (§1)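 Radiotracer was incubated at 37 °C for up to 60 min in PBS (0.01 M, pH 7.4) or in mouse plasma. Samples were deproteinized with an equal volume of cold ACN and centrifuged. The supernatant was analyzed by radio-HPLC with 30 s fractions γ-counted to give the intact fraction. Triplicates.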

[2] = Octanol/water partition coefficient, logD of compound at 74 kBq incubated for 2 mins by gamma counter method; assay type: physicochemical
Method in brief: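 Octanol and PBS phases were mixed and vortexed for 2 min, then centrifuged at 3,000 rpm for 10 min. Aliquots of 0.5 mL from each phase were γ-counted and corrected for mass and density. LogD was taken as log10 of the octanol/PBS radioactivity ratio.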

[3] = Drug uptake in intestine of female nude mouse harboring null mutation of CD1 antigen complex at 5.1 to 7.4 MBq, iv measured after 15 to 60 mins by gamma counter analysis; assay type: ADME, organism-based; details: in vivo, dose lower 5.1 MBq, time lower 15 min, dose upper 7.4 MBq, time upper 60 min
Method in brief: (§2)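 Female CD1 nude mice, 6–8 weeks old (20–25 g), received the radiotracer through the lateral tail vein. At 15, 30 and 60 min p.i. (n = 3 per time point) blood was drawn by cardiac puncture and the animals were euthanized. Organs were excised, weighed and γ-counted. Uptake is expressed as %ID/g.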

[4] = Drug uptake in skull of female nude mouse harboring null mutation of CD1 antigen complex xenografted with human U-87 MG cells at 5 to 7.4 MBq, iv measured after 60 mins by gamma counter analysis; assay type: ADME, organism-based; details: in vivo, 1 h, dose 5-7.4 MBq
[5] = Drug uptake in tumor of female nude mouse harboring null mutation of CD1 antigen complex xenografted with human U-87 MG cells at 5 to 7.4 MBq, iv measured at 60 mins by PET/CT analysis; assay type: ADME, organism-based, Neoplasm; details: in vivo, 1 h, dose 5-7.4 MBq
Method in brief: (§3)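 U-87MG xenografts (5×10^6 cells, subcutaneous flank) were grown in female CD1 nude mice to about 200 mm3. Dynamic whole-body PET over 60 min p.i. was followed by CT. Images were reconstructed with OSEM 3D and expressed as %ID/mL to give time-activity curves. For blocking, the FAP inhibitor (5 mg/kg) was given via the tail vein 30 min before the tracer; n=4.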

[6] = Stability in CD1 mouse plasma assessed as drug degradation at 185 kBq measured upto 60 mins by radio-HPLC analysis; assay type: ADME, cell-free; details: 1 h; method in brief: as §1
[7] = Drug uptake in urinary bladder of female nude mouse harboring null mutation of CD1 antigen complex assessed as increase in renal excretion at 5.1 to 7.4 MBq, iv measured after 15 to 60 mins by gamma counter analysis; assay type: ADME, organism-based; details: in vivo, dose lower 5.1 MBq, time lower 15 min, dose upper 7.4 MBq, time upper 60 min; method in brief: as §2
[8] = Drug uptake in tumor of female nude mouse harboring null mutation of CD1 antigen complex xenografted with human U-87 MG cells with increased FAP positive tumor area at 5 to 7.4 MBq, iv measured after 60 mins by immunohistochemistry analysis; assay type: ADME, organism-based, Neoplasm; details: in vivo, 1 h, dose 5-7.4 MBq
[9] = Ratio of drug level in tumor to muscle of female nude mouse harboring null mutation of CD1 antigen complex xenografted with human U-87 MG cells at 5 to 7.4 MBq, iv measured at 60 mins postinjection by gamma counter analysis; assay type: ADME, organism-based; details: in vivo, 1 h, dose 5-7.4 MBq
Method in brief: (§4)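 Subcutaneous U-87MG xenografts (5×10^6 cells in DPBS, hind flank) were grown in female CD1 nude mice to about 200 mm3. After tail-vein radiotracer injection and a 60 min dynamic PET scan, tissues were harvested at 60 min p.i. and γ-counted (%ID/g). Tumor-to-tissue ratios are means ± SD of individual ratios, n=4 per tracer.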

[10] = Ratio of drug level in tumor to small intestine of female nude mouse harboring null mutation of CD1 antigen complex xenografted with human U-87 MG cells at 5 to 7.4 MBq, iv measured at 60 mins postinjection by gamma counter analysis; assay type: ADME, organism-based; details: in vivo, 1 h, dose 5-7.4 MBq; method in brief: as §4
[11] = Stability in CD1 mouse plasma assessed as compound remaining at 185 kBq measured upto 60 mins by radio-HPLC analysis; assay type: ADME, cell-free; details: read-out: Stability; method in brief: as §1
[12] = Ratio of drug level in tumor to blood of female nude mouse harboring null mutation of CD1 antigen complex xenografted with human U-87 MG cells at 5 to 7.4 MBq, iv measured at 60 mins postinjection by gamma counter analysis; assay type: ADME, organism-based; details: tumour, 1 h, dose 5-7.4 MBq; method in brief: as §4
[13] = Stability in PBS assessed as compound remaining at 185 kBq measured upto 60 mins by radio-HPLC analysis; assay type: physicochemical; details: read-out: Stability; method in brief: as §1
[14] = Drug uptake in tumor of female nude mouse harboring null mutation of CD1 antigen complex xenografted with human U-87 MG cells at 5 to 7.4 MBq, iv pretreated with (S)-N-(2-(2-cyano-4,4-difluoropyrrolidin-1-yl)-2-oxoethyl)quinoline-4-carboxamide for 30 mins followed by radioligand addition and measured measured after 60 mins by PET/CT analysis; assay type: ADME, organism-based, Neoplasm; details: in vivo, 1 h, dose 5-7.4 MBq; method in brief: as §3
[15] = Ratio of drug level in tumor to liver of female nude mouse harboring null mutation of CD1 antigen complex xenografted with human U-87 MG cells at 5 to 7.4 MBq, iv measured at 60 mins postinjection by gamma counter analysis; assay type: ADME, organism-based; details: in vivo, 1 h, dose 5-7.4 MBq; method in brief: as §4
[16] = Drug uptake in liver of female nude mouse harboring null mutation of CD1 antigen complex at 5.1 to 7.4 MBq, iv measured after 15 to 60 mins by gamma counter analysis; assay type: ADME, organism-based; details: in vivo, dose lower 5.1 MBq, time lower 15 min, dose upper 7.4 MBq, time upper 60 min; method in brief: as §2
[17] = Drug uptake in kidney of female nude mouse harboring null mutation of CD1 antigen complex assessed as increase in renal excretion at 5.1 to 7.4 MBq, iv measured after 15 to 60 mins by gamma counter analysis; assay type: ADME, organism-based; details: in vivo, dose lower 5.1 MBq, time lower 15 min, dose upper 7.4 MBq, time upper 60 min; method in brief: as §2
[18] = Stability in female nude mouse harboring null mutation of CD1 antigen complex assessed as drug degradation at 5.1 to 7.4 MBq, iv measured at 60 mins by radio-HPLC analysis; assay type: ADME, organism-based; details: 1 h, dose 5.1-7.4 MBq
Method in brief: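 Female CD1 nude mice received 5.1–7.4 MBq i.v. EDTA blood collected at 15, 30 and 60 min p.i. (n=3 per time point) was centrifuged to plasma, deproteinized with cold ACN and centrifuged. The supernatant was analyzed by radio-HPLC with 30 s fractions γ-counted to give the percent intact tracer.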

[19] = Drug uptake in bone structures of female nude mouse harboring null mutation of CD1 antigen complex xenografted with human U-87 MG cells at 5 to 7.4 MBq, iv measured after 60 mins by gamma counter analysis; assay type: ADME, organism-based, Bone element; details: in vivo, 1 h, dose 5-7.4 MBq
[20] = Drug uptake in tumor of female nude mouse harboring null mutation of CD1 antigen complex xenografted with human HT-29 cells with decreased FAP positive tumor area at 5 to 7.4 MBq, iv measured after 60 mins by immunohistochemistry analysis; assay type: ADME, organism-based, Neoplasm; details: in vivo, 1 h, dose 5-7.4 MBq

Sequence of Dipeptidyl peptidase 8 (Q6V1X1 whole entry): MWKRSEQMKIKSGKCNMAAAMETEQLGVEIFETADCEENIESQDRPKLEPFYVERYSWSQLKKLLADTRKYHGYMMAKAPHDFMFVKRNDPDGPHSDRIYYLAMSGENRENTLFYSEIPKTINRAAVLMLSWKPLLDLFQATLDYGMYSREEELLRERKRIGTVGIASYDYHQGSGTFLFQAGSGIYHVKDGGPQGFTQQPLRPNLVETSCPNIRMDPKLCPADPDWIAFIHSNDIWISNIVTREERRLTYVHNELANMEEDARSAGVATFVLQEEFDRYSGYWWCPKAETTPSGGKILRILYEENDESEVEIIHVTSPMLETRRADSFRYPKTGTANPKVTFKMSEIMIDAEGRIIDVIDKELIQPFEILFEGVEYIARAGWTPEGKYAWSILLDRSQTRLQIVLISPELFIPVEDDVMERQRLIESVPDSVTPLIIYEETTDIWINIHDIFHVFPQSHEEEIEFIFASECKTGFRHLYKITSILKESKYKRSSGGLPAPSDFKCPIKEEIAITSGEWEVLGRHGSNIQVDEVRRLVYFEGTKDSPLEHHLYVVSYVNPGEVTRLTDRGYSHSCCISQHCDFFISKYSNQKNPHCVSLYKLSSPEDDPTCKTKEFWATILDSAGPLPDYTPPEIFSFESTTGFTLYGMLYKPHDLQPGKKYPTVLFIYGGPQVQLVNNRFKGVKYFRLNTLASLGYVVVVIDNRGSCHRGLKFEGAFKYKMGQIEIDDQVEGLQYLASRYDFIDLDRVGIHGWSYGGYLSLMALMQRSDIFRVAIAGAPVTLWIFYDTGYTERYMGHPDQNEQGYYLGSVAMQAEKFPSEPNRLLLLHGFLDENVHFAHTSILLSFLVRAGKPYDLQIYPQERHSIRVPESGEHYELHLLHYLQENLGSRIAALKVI
Sequence of Dipeptidyl peptidase 4 (P27487 whole entry): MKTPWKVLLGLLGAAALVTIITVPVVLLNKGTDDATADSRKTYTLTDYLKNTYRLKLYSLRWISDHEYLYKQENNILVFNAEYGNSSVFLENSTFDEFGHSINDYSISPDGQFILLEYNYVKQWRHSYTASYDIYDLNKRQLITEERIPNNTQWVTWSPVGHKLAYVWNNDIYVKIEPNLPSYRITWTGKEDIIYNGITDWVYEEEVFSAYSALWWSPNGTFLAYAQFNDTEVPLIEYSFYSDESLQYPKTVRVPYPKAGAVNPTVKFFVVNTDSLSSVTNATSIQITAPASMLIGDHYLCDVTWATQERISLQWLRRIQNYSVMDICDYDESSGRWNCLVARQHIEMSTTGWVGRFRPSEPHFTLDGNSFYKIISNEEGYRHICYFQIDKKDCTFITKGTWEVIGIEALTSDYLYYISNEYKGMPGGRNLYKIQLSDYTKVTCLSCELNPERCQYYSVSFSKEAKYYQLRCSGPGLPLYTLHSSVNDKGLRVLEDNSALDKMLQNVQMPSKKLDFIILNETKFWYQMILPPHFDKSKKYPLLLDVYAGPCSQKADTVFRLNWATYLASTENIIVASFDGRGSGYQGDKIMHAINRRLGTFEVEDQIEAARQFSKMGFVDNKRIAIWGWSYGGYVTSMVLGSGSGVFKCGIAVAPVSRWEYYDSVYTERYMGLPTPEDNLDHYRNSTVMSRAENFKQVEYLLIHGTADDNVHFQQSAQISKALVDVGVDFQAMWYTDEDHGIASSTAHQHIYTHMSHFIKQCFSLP
Sequence of Dipeptidyl peptidase 9 (Q86TI2 whole entry): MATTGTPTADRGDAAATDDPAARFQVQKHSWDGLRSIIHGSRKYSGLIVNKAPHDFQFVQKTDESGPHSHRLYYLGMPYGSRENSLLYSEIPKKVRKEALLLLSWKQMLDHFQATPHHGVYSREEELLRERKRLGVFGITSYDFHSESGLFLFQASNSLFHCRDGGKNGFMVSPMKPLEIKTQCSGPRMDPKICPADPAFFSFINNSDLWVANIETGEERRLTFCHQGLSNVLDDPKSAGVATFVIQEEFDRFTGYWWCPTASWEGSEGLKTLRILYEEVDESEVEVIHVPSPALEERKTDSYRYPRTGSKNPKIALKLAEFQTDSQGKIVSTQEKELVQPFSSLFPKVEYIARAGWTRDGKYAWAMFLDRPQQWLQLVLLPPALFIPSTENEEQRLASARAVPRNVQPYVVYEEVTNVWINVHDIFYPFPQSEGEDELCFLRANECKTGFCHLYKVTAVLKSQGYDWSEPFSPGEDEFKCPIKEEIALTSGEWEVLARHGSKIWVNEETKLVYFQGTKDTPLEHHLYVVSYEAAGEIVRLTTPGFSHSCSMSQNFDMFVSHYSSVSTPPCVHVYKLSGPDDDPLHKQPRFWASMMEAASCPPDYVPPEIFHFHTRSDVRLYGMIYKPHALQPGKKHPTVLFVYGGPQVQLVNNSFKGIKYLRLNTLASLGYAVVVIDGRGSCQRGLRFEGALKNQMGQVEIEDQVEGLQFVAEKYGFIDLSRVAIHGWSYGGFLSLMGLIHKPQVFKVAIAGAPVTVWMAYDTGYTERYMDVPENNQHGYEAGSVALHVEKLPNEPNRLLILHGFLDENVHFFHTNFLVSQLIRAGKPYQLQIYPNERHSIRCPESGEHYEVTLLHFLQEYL

SMILES: COC(CF)COc1ccc2nccc(C(=O)NCC(=O)N3CC(F)(F)C[C@H]3C#N)c2c1 (stereo not given in full)
- IC50 (Dipeptidyl peptidase 4): > 10 µM
- IC50 (Dipeptidyl peptidase 9): 1.6 µM
- IC50 (Dipeptidyl peptidase 8): 5.8 µM
- IC50 (Prolyl endopeptidase): > 10 µM
- IC50 (Prolyl endopeptidase FAP): 0.0014 µM
- IC50 (Dipeptidyl peptidase 2): > 10 µM

SMILES: N#C[C@@H]1CC(F)(F)CN1C(=O)CNC(=O)c1ccnc2ccc(OC[C@H](O)[C@@H](O)CF)cc12
- IC50 (Dipeptidyl peptidase 4): > 10 µM
- IC50 (Dipeptidyl peptidase 9): > 10 µM
- IC50 (Dipeptidyl peptidase 8): > 10 µM
- IC50 (Prolyl endopeptidase): > 10 µM
- IC50 (Prolyl endopeptidase FAP): 0.00177 µM
- IC50 (Dipeptidyl peptidase 2): > 10 µM

SMILES: C[N+](C)(CF)CCCOc1ccc2nccc(C(=O)NCC(=O)N3CC(F)(F)C[C@H]3C#N)c2c1
- IC50 (Dipeptidyl peptidase 2): > 10 µM

SMILES: N#C[C@@H]1CC(F)(F)CN1C(=O)CNC(=O)c1ccnc2ccc(OCC(O)C[18F])cc12 (stereo not given in full)
- Stability [1]: Stable
- logD at 2 min [2]: 0.18
- Drug uptake [3]: Active
- Drug uptake [4]: Active
- Drug uptake [5]: < 3 %ID/ml
- Stability [6]: Stable
- Drug uptake [7]: Active
- Drug uptake [8]: Active
- Ratio [9]: 3.6
- Ratio [10]: 0.16
- remaining at 1 h, 185 kBq [11]: > 70%
- Ratio [12]: 6.58
- remaining at 1 h, 185 kBq [13]: > 70%
- Drug uptake [14]: Not Active
- Ratio [15]: 2.37
- Drug uptake [16]: Active
- Drug uptake [17]: Active
- Stability [18]: Unstable
- Drug uptake [19]: Active
- Drug uptake [20]: Not Active

SMILES: CC1(C)O[C@@H](CF)[C@H](COc2ccc3nccc(C(=O)NCC(=O)N4CC(F)(F)C[C@H]4C#N)c3c2)O1
- IC50 (Dipeptidyl peptidase 4): > 10 µM
- IC50 (Dipeptidyl peptidase 9): > 10 µM
- IC50 (Dipeptidyl peptidase 8): > 10 µM
- IC50 (Prolyl endopeptidase): > 10 µM
- IC50 (Prolyl endopeptidase FAP): 0.00046 µM
- IC50 (Dipeptidyl peptidase 2): > 10 µM

SMILES: N#C[C@@H]1CC(F)(F)CN1C(=O)CNC(=O)c1ccnc2ccc(OCC(O)CF)cc12 (stereo not given in full)
- IC50 (Dipeptidyl peptidase 4): > 10 µM
- IC50 (Dipeptidyl peptidase 9): > 10 µM
- IC50 (Dipeptidyl peptidase 8): > 10 µM
- IC50 (Prolyl endopeptidase): > 10 µM
- IC50 (Prolyl endopeptidase FAP): 0.00437 µM
- IC50 (Dipeptidyl peptidase 2): > 10 µM

Source: ChEMBL document CHEMBL5543163, “Druglike, 18F-labeled PET Tracers Targeting Fibroblast Activation Protein” (J Med Chem, 2024)
